The source made the active and inactive calls. The calls are words filed in the database; no cut-off is given here.
Assays:
[1] = system: Nucleic Acid; assay: Binding affinity to DNA (unknown origin) assessed as DNA intercalation by UV-visible spectrophotometry in presence of Ni2+; format: nucleic-acid assay
[2] = system: Nucleic Acid; assay: Binding affinity to DNA (unknown origin) assessed as DNA intercalation by UV-visible spectrophotometry in presence of Zn2+; format: nucleic-acid assay
[3] = system: BJ; assay: Selectivity index, ratio of IC50 for human BJ cells to IC50 for human CCRF-CEM cells; format: functional; settings: pooled result: one value given for 2 cell lines, strains, targets or settings
[4] = system: CEM-DNR; assay: Selectivity index, ratio of IC50 for human MRC5 cells to IC50 for human CEM-DNR cells; format: functional
[5] = system: K562; assay: Selectivity index, ratio of IC50 for human MRC5 cells to IC50 for human K562 cells; format: functional
[6] = system: BJ; assay: Selectivity index, ratio of IC50 for human BJ cells to IC50 for human K562-TAX cells; format: functional
[7] = system: MRC5; assay: Selectivity index, ratio of IC50 for human MRC5 cells to IC50 for human K562-TAX cells; format: functional
[8] = system: A549; assay: Selectivity index, ratio of IC50 for human BJ cells to IC50 for human A549 cells; format: functional
[9] = system: A549; assay: Selectivity index, ratio of IC50 for human MRC5 cells to IC50 for human A549 cells; format: functional
[10] = system: BJ; assay: Selectivity index, ratio of IC50 for human BJ cells to IC50 for human HCT116 cells; format: functional
[11] = system: HCT-116; assay: Selectivity index, ratio of IC50 for human MRC5 cells to IC50 for human HCT116 cells; format: functional
[12] = system: BJ; assay: Selectivity index, ratio of IC50 for human BJ cells to IC50 for human p53-/- HCT116 cells; format: functional
[13] = system: HCT-116; assay: Selectivity index, ratio of IC50 for human MRC5 cells to IC50 for human p53-/- HCT116 cells; format: functional
[14] = system: CCRF-CEM; assay: Cytostatic activity against human CCRF-CEM cells after 72 hrs by MTT assay; format: functional, cell-based
How it was run: (§1)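 Cells were seeded at 25,000–30,000 per well and pre-incubated for 24 h at 37°C in 5% CO2. Four-fold compound dilutions were added in duplicate and incubated for 72 h. MTT was added for 1–4 h, and formazan was dissolved in 10% aq SDS (pH 5.5) overnight at 37°C. OD was read at 540 nm. IC50 came from dose-response curves, mean ± SD of eight independent experiments.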

[15] = system: K562; assay: Cytostatic activity against human K562 cells after 72 hrs by MTT assay; format: functional, cell-based; settings: K562, 72 h; how it was run: as §1
[16] = Cytostatic activity against human K562-TAX cells after 72 hrs by MTT assay; format: functional, cell-based; how it was run: as §1
[17] = system: A549; assay: Cytostatic activity against human A549 cells after 72 hrs by MTT assay; format: functional, cell-based; settings: A549, 72 h; how it was run: as §1
[18] = Cytostatic activity against human HCT116 cells after 72 hrs by MTT assay; format: functional, cell-based; settings: HCT-116, 72 h; how it was run: as §1
[19] = system: BJ; assay: Cytostatic activity against human BJ cells after 72 hrs by MTT assay; format: ADME, cell-based; how it was run: as §1
[20] = system: CCRF-CEM; assay: Induction of apoptosis in human CCRF-CEM cells assessed as apoptotic cells at 5 times IC50 after 24 hrs by propidium iodide staining-based flow cytometry; format: functional
How it was run: (§2)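 Cells were then fixed in 70% ethanol, washed in hypotonic citrate buffer, treated with RNase (50 µg/mL) and stained with propidium iodide. Flow cytometry used a 488 nm laser. Apoptosis was scored as the percentage of particles with propidium content below G0/G1.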

[21] = system: CCRF-CEM; assay: Cell cycle arrest in human CCRF-CEM cells assessed as accumulation at G0/G1 phase at 5 times IC50 after 24 hrs by propidium iodide staining-based flow cytometry; format: functional; how it was run: as §2
[22] = system: CCRF-CEM; assay: Cell cycle arrest in human CCRF-CEM cells assessed as accumulation at S phase at 5 times IC50 after 24 hrs by propidium iodide staining-based flow cytometry; format: functional; how it was run: as §2
[23] = system: CCRF-CEM; assay: Induction of apoptosis in human CCRF-CEM cells assessed as mitotic cells at IC50 after 24 hrs by pH3Ser10+ labeling-based flow cytometry; format: functional
[24] = system: CCRF-CEM; assay: Induction of apoptosis in human CCRF-CEM cells assessed as mitotic cells at 5 times IC50 after 24 hrs by pH3Ser10+ labeling-based flow cytometry; format: functional
[25] = system: CCRF-CEM; assay: Induction of apoptosis in human CCRF-CEM cells assessed as inhibition of DNA synthesis at IC50 after 24 hrs by propidium iodide/BrdU staining by flow cytometry; format: functional; set-up: scale not given: the % may be the effect or the level left
[26] = system: CCRF-CEM; assay: Induction of apoptosis in human CCRF-CEM cells assessed as inhibition of DNA synthesis at 5 times IC50 after 24 hrs by propidium iodide/BrdU staining by flow cytometry; format: functional; set-up: scale not given: the % may be the effect or the level left
[27] = system: CCRF-CEM; assay: Induction of apoptosis in human CCRF-CEM cells assessed as inhibition of RNA synthesis at IC50 after 24 hrs by propidium iodide/BrU staining by flow cytometry; format: functional; set-up: scale not given: the % may be the effect or the level left
[28] = system: CCRF-CEM; assay: Induction of apoptosis in human CCRF-CEM cells assessed as inhibition of RNA synthesis at 5 times IC50 after 24 hrs by propidium iodide/BrU staining by flow cytometry; format: functional; set-up: scale not given: the % may be the effect or the level left
[29] = system: Staphylococcus aureus; assay: Antimicrobial activity against Staphylococcus aureus CCM 3953 up to 200 uM after 24 to 48 hrs by broth microdilution method; format: functional, organism-based
[30] = system: Escherichia coli; assay: Antimicrobial activity against Escherichia coli CCM 3954 up to 200 uM after 24 to 48 hrs by broth microdilution method; format: functional, organism-based
[31] = system: Staphylococcus aureus; assay: Antimicrobial activity against methicillin-resistant Staphylococcus aureus MRSA 4591 up to 200 uM after 24 to 48 hrs by broth microdilution method; format: functional, organism-based
[32] = system: Pichia kudriavzevii; assay: Antifungal activity against Candida crusei up to 200 uM after 24 to 48 hrs by broth microdilution method; format: functional, organism-based
[33] = system: Candida tropicalis; assay: Antifungal activity against Candida tropicalis up to 200 uM after 24 to 48 hrs by broth microdilution method; format: functional, organism-based
[34] = system: Candida parapsilosis; assay: Antifungal activity against Candida parapsilosis up to 200 uM after 24 to 48 hrs by broth microdilution method; format: functional, organism-based
[35] = Metal chelating activity of the compound assessed as formation of Co2+ complex by UV-vis spectrometry; format: physicochemical
[36] = Metal chelating activity of the compound assessed as formation of Cu2+ complex by UV-vis spectrometry; format: physicochemical
[37] = Metal chelating activity of the compound assessed as formation of Fe3+ complex by UV-vis spectrometry; format: physicochemical
[38] = Metal chelating activity of the compound assessed as formation of Ni2+ complex by UV-vis spectrometry; format: physicochemical
[39] = Metal chelating activity of the compound assessed as formation of Zn2+ complex by UV-vis spectrometry; format: physicochemical
[40] = Metal chelating activity of the compound assessed as formation of Ca2+ complex by UV-vis spectrometry; format: physicochemical
[41] = Metal chelating activity of the compound assessed as formation of Mg2+ complex by UV-vis spectrometry; format: physicochemical
[42] = Metal chelating activity of the compound assessed as formation of Fe2+ complex by UV-vis spectrometry; format: physicochemical
[43] = system: Nucleic Acid; assay: Binding affinity to DNA (unknown origin) assessed as DNA intercalation by UV-visible spectrophotometry; format: nucleic-acid assay
[44] = system: Nucleic Acid; assay: Binding affinity to DNA (unknown origin) assessed as DNA intercalation by UV-visible spectrophotometry in presence of Cu2+; format: nucleic-acid assay

Compound: O=C(N/N=C/c1cc(F)ccc1O)c1ccc2c3c(ccc2c1)N1Cc2c(ccc4cc(C(=O)N/N=C/c5cc(F)ccc5O)ccc24)N(C3)C1
- Activity [1]: Active
- Activity [2]: Active
- Ratio IC50 [3]: 26.3
- Ratio IC50 [4]: 9.8
- Ratio IC50 [5]: 18.1
- Ratio IC50 [6]: 17.6
- Ratio IC50 [7]: 17.6
- Ratio IC50 [8]: 33.6
- Ratio IC50 [9]: 33.6
- Ratio IC50 [10]: 64.9
- Ratio IC50 [11]: 64.9
- Ratio IC50 [12]: 51
- Ratio IC50 [13]: 51
- IC50 [14]: 1580 nM
- IC50 [15]: 2300 nM
- IC50 [16]: 2360 nM
- IC50 [17]: 1240 nM
- IC50 [18]: 640 nM
- IC50 [19]: 54100 nM
- Activity [20]: 58.01%
- Activity [21]: 41.1%
- Activity [22]: 42.41%
- Activity [23]: 0.3%
- Activity [24]: 0.15%
- Activity [25]: 13.69%
- Activity [26]: 1.54%
- Activity [27]: 63.13%
- Activity [28]: 4.37%
- Activity [29]: inactive
- Activity [30]: inactive
- Activity [31]: inactive
- Activity [32]: inactive
- Activity [33]: inactive
- Activity [34]: inactive
- Activity [35]: Active
- Activity [36]: Active
- Activity [37]: Active
- Activity [38]: Active
- Activity [39]: Active
- Activity [40]: Not Active
- Activity [41]: Not Active
- Activity [42]: Not Active
- Activity [43]: inactive
- Activity [44]: Active

Compound: COC(=O)c1ccc(O)c(/C=N/NC(=O)c2ccc3c4c(ccc3c2)N2Cc3c(ccc5cc(C(=O)N/N=C/c6cc(C(=O)OC)ccc6O)ccc35)N(C4)C2)c1
- Activity [1]: Active
- Activity [2]: Active
- Ratio IC50 [3]: 16.3
- Ratio IC50 [4]: 3.2
- Ratio IC50 [5]: 9.4
- Ratio IC50 [6]: 4.3
- Ratio IC50 [7]: 4.3
- Ratio IC50 [8]: 7.7
- Ratio IC50 [9]: 7.7
- Ratio IC50 [10]: 8.9
- Ratio IC50 [11]: 8.9
- Ratio IC50 [12]: 9.7
- Ratio IC50 [13]: 9.7
- IC50 [14]: 5620 nM
- IC50 [15]: 9760 nM
- IC50 [16]: 21200 nM
- IC50 [17]: 11900 nM
- IC50 [18]: 10300 nM
- IC50 [19]: 87400 nM
- Activity [20]: 14.56%
- Activity [21]: 31.26%
- Activity [22]: 55.48%
- Activity [23]: 1.19%
- Activity [24]: 0.86%
- Activity [25]: 46.43%
- Activity [26]: 54.61%
- Activity [27]: 28.66%
- Activity [28]: 21.03%
- Activity [29]: inactive
- Activity [30]: inactive
- Activity [31]: inactive
- Activity [32]: inactive
- Activity [33]: inactive
- Activity [34]: inactive
- Activity [35]: Active
- Activity [36]: Active
- Activity [37]: Active
- Activity [38]: Active
- Activity [39]: Active
- Activity [40]: Not Active
- Activity [41]: Not Active
- Activity [42]: Not Active
- Activity [43]: inactive
- Activity [44]: Active

Compound: O=C(NN=C(c1ccccn1)c1ccccn1)c1ccc2c3c(ccc2c1)N1Cc2c(ccc4cc(C(=O)NN=C(c5ccccn5)c5ccccn5)ccc24)N(C3)C1
- Activity [1]: Active
- Activity [2]: Active
- Ratio IC50 [3]: 1.7
- Ratio IC50 [4]: 0.7
- Ratio IC50 [5]: 2.4
- Ratio IC50 [6]: 2.8
- Ratio IC50 [7]: 2.8
- Ratio IC50 [8]: 0.8
- Ratio IC50 [9]: 0.8
- Ratio IC50 [10]: 3.4
- Ratio IC50 [11]: 3.4
- Ratio IC50 [12]: 2
- Ratio IC50 [13]: 2
- IC50 [14]: 910 nM
- IC50 [15]: 640 nM
- IC50 [16]: 560 nM
- IC50 [17]: 2030 nM
- IC50 [18]: 460 nM
- IC50 [19]: 2090 nM
- Activity [20]: 24.51%
- Activity [21]: 3.63%
- Activity [22]: 68.14%
- Activity [23]: 0.53%
- Activity [24]: 1.72%
- Activity [25]: 57.31%
- Activity [26]: 55.69%
- Activity [27]: 60.37%
- Activity [28]: 55.9%
- Activity [29]: inactive
- Activity [30]: inactive
- Activity [31]: inactive
- Activity [32]: inactive
- Activity [33]: inactive
- Activity [34]: inactive
- Activity [35]: Active
- Activity [36]: Active
- Activity [37]: Active
- Activity [38]: Active
- Activity [39]: Active
- Activity [40]: Not Active
- Activity [41]: Not Active
- Activity [42]: Not Active
- Activity [43]: inactive
- Activity [44]: Active
